What was measured:
Assay in all cases: Isothermal titration calorimetry
Assay type in all cases: binding
Conditions in all cases: read-out: Values shown are Kd
UEA-1 = target: UEA-1
In short: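 Commercial UEA-1 lectin was dialysed overnight into the ITC buffer, and lyophilised glycans were dissolved in the dialysate. Cell concentration was set by A280 with a calculated extinction coefficient. Titration used 16 injections of 2.45 μL (1 s duration, 180 s spacing) at 5 μCal reference power. Integrated peaks were fitted to a single-site model to give Kd and ΔH.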

RBC36 = target: RBC36
In short: (§1)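 N-terminally His6-tagged VLR ectodomains were expressed in Hi5 insect cells or by transient transfection of 293S cells, then purified by Ni-NTA and Superdex75 size exclusion. Protein was dialysed overnight into the ITC buffer, and lyophilised glycans were dissolved in the dialysate. Cell concentration was set by A280 with calculated extinction coefficients. Titration used 16 injections of 2.45 μL (1 s each, 180 s apart) at 5 μCal reference power. The single-site fit gave Kd and ΔH.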

Tn4-22 = target: Tn4-22
In short: as §1

O13 = target: O13
In short: as §1

Row | Compound | Kd (UEA-1) [µM] | Kd (RBC36) [µM] | Kd (Tn4-22) [µM] | Kd (O13) [µM]
1 | C[C@@H]1O[C@@H](O[C@H]2[C@H](O[C@H]3[C@H](O)[C@@H](O)C(O)O[C@@H]3CO)O[C@H](CO)[C@H](O)[C@@H]2O)[C@@H](O)[C@H](O)[C@@H]1O (stereo partly drawn) [2′-fucosyllactose, 2′-fucosyllactose, Fucα1-2Galβ1-4Glc] | 12.5 | 57.1 |  | 
2 | CC(=O)N[C@H]1C(O)O[C@H](CO)[C@@H](O[C@@H]2O[C@H](CO)[C@H](O)[C@H](O)[C@H]2O[C@@H]2O[C@@H](C)[C@@H](O)[C@@H](O)[C@@H]2O)[C@@H]1O (stereo partly drawn) [H-trisaccharide, blood group H-trisaccharide type II, Fucα1-2Galβ1-4GlcNAc] | 8.1 | 8.3 | 6.9 | 2.6
3 | CC(=O)N[C@H]1[C@H](O[C@H]2[C@@H](O)[C@@H](CO)O[C@@H](O[C@H]3[C@H](O)[C@@H](O)C(O)O[C@@H]3CO)[C@@H]2O)O[C@H](CO)[C@@H](O[C@@H]2O[C@H](CO)[C@H](O)[C@H](O)[C@H]2O)[C@@H]1O (stereo partly drawn) [LNnT, lacto-N-neotetraose, Galβ1-4GlcNAcβ1-3Galβ1-4Glc] |  |  | 16.2 | 160
4 | CC(=O)N[C@H]1C(O)O[C@H](CO)[C@@H](O[C@@H]2O[C@H](CO)[C@H](O)[C@H](O)[C@H]2O[C@@H]2O[C@@H](C)[C@@H](O)[C@@H](O)[C@@H]2O)[C@@H]1O[C@@H]1O[C@@H](C)[C@@H](O)[C@@H](O)[C@@H]1O (stereo partly drawn) [Lewis-Y, Lewis-Y antigen tetrasaccharide, Fucα1-2Galβ1-4(Fucα1-3)GlcNAc] | 19.8 |  |  | 
